# ChEMBL document CHEMBL4011632, “Design, Synthesis, and Evaluation of Thiazolidine-2,4-dione Derivatives as a Novel Class of Glutaminase Inhibitors” (J Med Chem, 2017)
# The source made the active and inactive calls. The calls are words filed in the database; no cut-off is given here.
# Columns and labels:
# [1] = target: T1, Peroxisome proliferator-activated receptor gamma (Homo sapiens) (UniProt P37231); assay: Transactivation of GAL4-DBD fused human PPARgamma LBD (199 to 477 residues) expressed in African green monkey CV1 cells after 18 to 24 hrs by luciferase reporter gene assay; assay type: cell-based
# T1 sequence (whole entry): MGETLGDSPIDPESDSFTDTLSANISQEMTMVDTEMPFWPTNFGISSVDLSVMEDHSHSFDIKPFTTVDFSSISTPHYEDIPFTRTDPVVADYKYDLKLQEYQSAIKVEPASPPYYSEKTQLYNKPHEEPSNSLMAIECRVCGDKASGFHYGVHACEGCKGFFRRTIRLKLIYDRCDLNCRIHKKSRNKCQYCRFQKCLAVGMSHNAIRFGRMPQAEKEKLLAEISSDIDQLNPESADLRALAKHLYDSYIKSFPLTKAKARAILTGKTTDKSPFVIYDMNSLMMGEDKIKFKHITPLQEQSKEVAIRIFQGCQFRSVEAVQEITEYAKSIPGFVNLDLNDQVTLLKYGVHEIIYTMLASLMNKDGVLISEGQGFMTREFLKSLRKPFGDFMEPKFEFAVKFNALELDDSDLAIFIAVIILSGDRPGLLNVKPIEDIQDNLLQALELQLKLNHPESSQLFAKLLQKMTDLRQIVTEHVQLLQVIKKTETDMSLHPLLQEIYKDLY
# [2] = target: T2, Peroxisome proliferator-activated receptor alpha (Homo sapiens) (UniProt Q07869); assay: Transactivation of GAL4-DBD fused human PPARalpha LBD (193 to 469 residues) expressed in African green monkey CV1 cells after 18 to 24 hrs by luciferase reporter gene assay; assay type: cell-based
# T2 sequence (whole entry): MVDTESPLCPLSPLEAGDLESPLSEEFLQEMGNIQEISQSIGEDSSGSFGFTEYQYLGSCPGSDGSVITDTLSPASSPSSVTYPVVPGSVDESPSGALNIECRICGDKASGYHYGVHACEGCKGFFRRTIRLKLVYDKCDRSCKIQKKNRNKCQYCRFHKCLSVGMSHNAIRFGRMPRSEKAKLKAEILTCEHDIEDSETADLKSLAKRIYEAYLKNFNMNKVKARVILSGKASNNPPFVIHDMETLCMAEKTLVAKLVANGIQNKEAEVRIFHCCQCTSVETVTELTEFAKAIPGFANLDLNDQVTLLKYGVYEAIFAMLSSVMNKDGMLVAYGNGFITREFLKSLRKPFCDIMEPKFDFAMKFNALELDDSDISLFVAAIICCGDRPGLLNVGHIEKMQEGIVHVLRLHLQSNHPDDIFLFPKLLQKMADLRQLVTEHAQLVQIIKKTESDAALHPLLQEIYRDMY
# [3] = target: T3, Peroxisome proliferator-activated receptor delta (Homo sapiens) (UniProt Q03181); assay: Transactivation of GAL4-DBD fused human PPARdelta LBD (165 to 441 residues) expressed in African green monkey CV1 cells after 18 to 24 hrs by luciferase reporter gene assay; assay type: cell-based
# T3 sequence (whole entry): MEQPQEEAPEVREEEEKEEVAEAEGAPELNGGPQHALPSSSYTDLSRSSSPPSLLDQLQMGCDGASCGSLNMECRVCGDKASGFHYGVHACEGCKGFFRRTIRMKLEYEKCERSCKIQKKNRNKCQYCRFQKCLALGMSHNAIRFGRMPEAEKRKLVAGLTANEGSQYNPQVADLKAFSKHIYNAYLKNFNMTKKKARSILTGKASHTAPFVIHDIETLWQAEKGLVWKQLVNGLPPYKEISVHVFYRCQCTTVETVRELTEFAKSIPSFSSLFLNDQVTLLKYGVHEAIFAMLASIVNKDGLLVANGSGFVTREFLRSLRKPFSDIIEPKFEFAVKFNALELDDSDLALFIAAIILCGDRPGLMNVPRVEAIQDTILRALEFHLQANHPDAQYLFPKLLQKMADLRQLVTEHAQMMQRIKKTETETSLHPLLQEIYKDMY
# ASPC1 = assay: Antitumor activity against human Aspc-1 cells xenografted in Balb/cAnN.Cg-Foxn1nu/CrlNarl mouse assessed as tumor growth inhibition at 50 mg/kg, ip once daily administered for 5 days followed by 2 days without dosing for 43 days relative to control; assay type: functional; details: read-out: TGI
# Summary of the method: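 Male nude mice (7−8 weeks, 18−22 g) received 4.5 × 10^6 AsPC-1 cells sc in the right flank, in HBSS mixed 1:1 with Matrigel. Mice were randomized once mean tumor reached ~100 mm3 (day 1). Dosing was ip once daily, 5 days on/2 days off, with 2% DMSO/PBS as vehicle. Tumors were measured twice weekly, V = ab²/2. %TGI = [1 − ((Tt − T0)/(Ct − C0))] × 100 from median volumes; Student's t test.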
# [4] = Total clearance in Sprague-Dawley rat at 0.1 mg/kg, iv by HPLC-MS analysis; assay type: ADME, organism-based; details: in vivo
# Summary of the method: (§1)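 Male rats (330−380 g, 9−10 weeks old), jugular-vein cannulated 1 day before dosing, n = 3. Dosed iv in DMA/PEG400 (20%/80%, v/v) or po in 1% CMC/0.5% Tween-80. Blood (100 μL) drawn at 0, 2 min, 5 min (iv only), 15 and 30 min, and 1, 2, 4, 6, 8 and 24 h. Plasma measured by LC-MS/MS; parameters from noncompartmental analysis.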
# [5] = AUC (0 to infinity) in Sprague-Dawley rat at 1 mg/kg, po by HPLC-MS analysis; assay type: ADME, organism-based; design: dose 1 mg/kg, route oral, time infinity; details: in vivo; summary of the method: as §1
# Homo sapiens [6] = species on record: Homo sapiens; assay: Selectivity ratio of IC50 for recombinant human His-tagged KGA S384A mutant expressed in Escherichia coli BL21(DE3)pLysS to IC50 for human His-tagged KGA (L123 to L669 residues) expressed in Escherichia coli BL21(DE3)pLysS
# Homo sapiens [7] = species on record: Homo sapiens; assay: Selectivity ratio of IC50 for recombinant human His-tagged KGA R387A mutant expressed in Escherichia coli BL21(DE3)pLysS to IC50 for human His-tagged KGA (L123 to L669 residues) expressed in Escherichia coli BL21(DE3)pLysS
# Homo sapiens [8] = species on record: Homo sapiens; assay: Selectivity ratio of IC50 for recombinant human His-tagged KGA K507A mutant expressed in Escherichia coli BL21(DE3)pLysS to IC50 for human His-tagged KGA (L123 to L669 residues) expressed in Escherichia coli BL21(DE3)pLysS
# [9] = Inhibition of recombinant human His-tagged KGA S384A mutant expressed in Escherichia coli BL21(DE3)pLysS using glutamine substrate preincubated for 10 mins followed by substrate addition measured after 60 mins
# [10] = Tmax in Sprague-Dawley rat at 1 mg/kg, po by HPLC-MS analysis; assay type: ADME, organism-based; details: in vivo; summary of the method: as §1
# Homo sapiens [11] = species on record: Homo sapiens; assay: Selectivity ratio of IC50 for recombinant human His-tagged KGA R387L mutant expressed in Escherichia coli BL21(DE3)pLysS to IC50 for human His-tagged KGA (L123 to L669 residues) expressed in Escherichia coli BL21(DE3)pLysS
# [12] = Inhibition of recombinant human His-tagged KGA K507A mutant expressed in Escherichia coli BL21(DE3)pLysS using glutamine substrate preincubated for 10 mins followed by substrate addition measured after 60 mins
Activity [1],Activity [2],Activity [3],clearance [4] [mL/min/kg],AUC(0-inf) [5] [ng·h/mL],Ratio IC50 (Homo sapiens [6]),Ratio IC50 (Homo sapiens [7]),Ratio IC50 (Homo sapiens [8]),IC50 [9] [nM],Tmax [10] [h],Ratio IC50 (Homo sapiens [11]),IC50 [12] [nM],Structure (SMILES),inhibition in vivo at 50 mg/kg (ASPC1) [%]
inactive,inactive,inactive,–,–,–,–,–,–,–,–,–,O=C1NC(=O)/C(=C/c2ccc(-c3ccc(-n4c(-c5cccs5)cc(/C=C5\SC(=O)NC5=O)c4-c4cccs4)cc3)cc2)S1,–
–,–,–,0.4,222,3.5,> 490,10.2,361,4,12.5,1040,Cc1cc(/C=C2\SC(=O)NC2=O)c(C)n1-c1ccc(-c2ccc(/C=C3\SC(=O)NC3=O)cc2)cc1,64
inactive,inactive,inactive,–,–,1.5,191,4.7,87,–,13.5,269,Cc1cc(/C=C2\SC(=O)NC2=O)c(C)n1-c1ccc(-c2ccc(/C=C3\SC(=O)NC3=O)c(Cl)c2)cc1,–
